Measurements of several laboratories.
Compare with care: the assays were run in different laboratories.
Effect on: cell growth or viability

With `O=C(c1cccc(F)c1)c1c[nH]c2ncc(-c3ccc(N4CCNCC4)nc3)cc12` the viability was 66.2% (MRC5; MTT; 10 µM; 48 h).
The IC50 of `CO[C@]1([C@@H]2CSC(=O)N2C2CCCC2)C[C@H]2C[C@@H](CC[C@H](C)/C=C\C=C\CC/C(C)=C\C(=O)O2)O1` is reported as 5.07 µM (MDA-MB-231; MTT; 72 h).
`Cl.O[C@]12C=C(c3nccc4c3[nH]c3ccccc34)[C@@H]3CCN(CCCC/C=C\CC1)C[C@@]31C[C@@H]3/C=C\CCCCN3[C@H]12` has an IC50 of 0.69 µg/mL (LLC-PK11; neutral red; 48 h).
With `COc1cc2c(cc1OS(N)(=O)=O)CC[C@@H]1[C@@H]2CC[C@]2(C)[C@@H](OS(N)(=O)=O)CC[C@@H]12` the GI50 was 0.29 µM (MDA-MB-231).
With `COc1ccc(C(=O)c2c[nH]c3ncc(-c4ccc(N5CCN(S(C)(=O)=O)CC5)nc4)cc23)cc1` the viability was 70.1% (MRC5; MTT; 10 µM; 48 h).
`CCN1C(=O)SC[C@H]1[C@@]1(O)C[C@H]2C[C@@H](CC[C@H](C)/C=C\C=C\CC/C(C)=C\C(=O)O2)O1` has an IC50 of 7.19 µM (MDA-MB-231; MTT; 72 h).
For `O=C(c1ccc(F)cc1)c1c[nH]c2ncc(-c3ccc(N4CCNCC4)nc3)cc12`, the viability was 89.4% (MRC5; MTT; 10 µM; 48 h).
`COc1cc2c(cc1OS(N)(=O)=O)CCN(Cc1cc(Br)c(OC)c(OC)c1)C2` has a GI50 of 0.03 µM (MDA-MB-231; WST-1; 96 h).
The IC50 of `C/C1=C/C(=O)O[C@@H]2C[C@@H](CC[C@H](C)/C=C\C=C\CC1)O[C@@](O)([C@@H]1CSC(=O)N1)C2` is reported as 4.19 µM (MDA-MB-231; MTT; 72 h).
`CCCS(=O)(=O)Nc1ccc(F)c(C(=O)c2c[nH]c3ncc(Cl)cc23)c1F` has an EC50 of 0.03 µM (A-375).
With `C1COCCN1.COc1ccc(/C=C\c2cc(I)c(OC)c(I)c2)cc1OP(=O)(O)O` the GI50 was over 1 µg/mL (KM-20L2; SRB; 48 h).
`CO[C@]1([C@@H]2CSC(=O)N2CCCO)C[C@H]2C[C@@H](CC[C@H](C)/C=C\C=C\CC/C(C)=C\C(=O)O2)O1` gave an IC50 of over 50 µM (MDA-MB-231; MTT; 72 h).
For `N.N.[Cl][Pt][Cl]`, the IC50 was 13.1 µM (BEL-7404; MTT; 48 h).
